Compounds with a hit are over-represented: about 11% of the library has one in this group of screens.
Lmaj promast: Leishmania major promastigote growth inhibition, primary screen; Leishmania major promastigotes, resazurin fluorescence viability; inhibition, % at 10 µM; 9% of 200,000 active;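 further: promastigotes grown with compound for 44 hours at 28 °C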
G6PDH CS: L. mesenteroides G6PDH inhibitors, counter-screen for G6PDH-coupled screening assays, biochemical, Leuconostoc mesenteroides enzyme; glucose-6-phosphate dehydrogenase [Leuconostoc mesenteroides]; Purified L. mesenteroides G6PDH, diaphorase/resazurin coupled fluorescence, 45 min; inhibition, % at 5 µM; 0.12% of 200,000 active; AID 1020, 2008
Diaph inh CS: diaphorase inhibitors and chemical oxidizers, primary screen, counter-screen for diaphorase-coupled primary assays, biochemical, uHTS, resorufin fluorescence; inhibition, % at 20 µM; AID 1217, 2008; diaphorase resazurin-to-resorufin fluorescence, NADH, 16 min; bacterial (C. kluyveri) enzyme, not human; 0.69% of 190,000 active;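 active means primary screen inhibition at 20 µM above a set limit, cut at about 50% in these data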;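 further: plate controls were DMSO with full reaction for no effect and wells lacking NADH for full effect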
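System: Diaphorase enzyme from Clostridium kluyveri | Amount: Enzyme working solution with 0.14 U/mL diaphorase | Benchmarks: No-NADH positive control and DMSO neutral control | Signal: Fluorescence of resorufin formed from resazurin, Ex 544/Em 590 nm | Schedule: 16-min room-temperature incubation before reading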
Diaphorase act: compounds boosting diaphorase resazurin reduction – biochemical, uHTS, resorufin fluorescence, counter-screen for diaphorase-coupled primary assays, primary screen; AID 1229, 2008; 0.005% of 190,000 active; Diaphorase/resazurin coupled assay, 16 min; hits give high values; 1 = vehicle wells, 0 = NADH-free wells; activation factor at 20 µM;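 active means diaphorase activity raised at least twofold by the compound at 20 µM; inactive means activation factor below 2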
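System – purified diaphorase enzyme from Clostridium kluyveri · Input – enzyme 0.07 U/mL final · Also added – final NADH 0.114 mM, resazurin 0.1 mM · Measured by – fluorescence of resorufin, 544 nm excitation, 590 nm emission · Timing – 16 min enzyme reaction, ambient temperature · Measure – resorufin increase flagging diaphorase activators or reducers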
WT yeast gro inh: growth inhibition of WT strain, primary screen, mitochondrial fusion inhibitor project, WT and mutant strains, chemical genetic. inhibition, % at 10 µM. AID 1362, 2008. 2.1% of 190,000 active. mitochondrial fusion phenotypic screen; in the data active means inhibition above about 58%; tested in S. cerevisiae
Active calls of the source: *; x = no result shown. Unless noted, no stated cut-off is given here; in the data, active means inhibition above about 50%; inactive means the rest.

SMILES | Lmaj promast | G6PDH CS | Diaph inh CS | Diaphorase act | WT yeast gro inh
Cc1ccc(C(=O)NCC(=O)NCC(=O)OCC(=O)c2ccc(F)cc2)cc1 | -3 | -3 | 3 | 1 | -6
COc1ccc(NCc2nn(CC(=O)c3ccc(Br)cc3)c3[n+]2CCCCC3)cc1 | 18 | 0 | 8 | 0.9 | -1
CCn1c(=O)n(CC)c2cc(S(=O)(=O)N3CCc4ccccc43)ccc21 | 87* | -9 | 23 | 0.8 | 12
CCN(CC)S(=O)(=O)c1cccc(-c2n[nH]c(=S)n2/N=C/c2ccc(OC)cc2)c1 | -9 | 6 | 78* | 0.2 | -4
CNc1c([N+](=O)[O-])cnn1-c1ccccn1 | -4 | 14 | 21 | 0.8 | -3
CCOc1ccc(-n2c(-c3ccc(Cl)cc3)c[n+]3c2SCC3)cc1 | 100* | -2 | 7 | 0.9 | -9
O=C(NN=C1C2CC3CC(C2)CC1C3)c1cccc(S(=O)(=O)N2CCOCC2)c1 | 31 | 0 | 5 | 0.9 | -4
Cc1ccc(-c2c(C(=O)NNC(=S)NCC3CCCO3)csc2C)cc1 (stereo not drawn) | 18 | 3 | -13 | 1.1 | 3
O=C(CNCc1cccc2ccccc12)Nc1ccccc1[N+](=O)[O-] | -11 | 4 | 26 | 0.7 | 20
COc1ccc(CN2CCC(C(=O)N3CCN(c4ccccc4F)CC3)CC2)cc1OC | -2 | 2 | 13 | 0.9 | 18
Cc1cccc(Oc2ncnc3oc(-c4ccccc4)cc23)c1C | -6 | -28 | 12 | 0.9 | 4
CCN(CC)C(=O)c1c2c(nc3ccccc13)-c1ccccc1CC2 | 62* | -26 | 19 | 0.8 | 19
COc1ccccc1NC(=O)N1CCCC1 | 4 | 5 | 3 | 1 | 3
Cc1ccc(NC(=O)COC(=O)C2CSC3(C)CCC(=O)N23)cc1S(=O)(=O)N1CCOCC1 (stereo not drawn) | 6 | 8 | 9 | 0.9 | -11
CCSc1nnc(CNC(=O)C23CC4CC(CC(C4)C2)C3)n1C1CCCCC1 | 6 | -4 | 4 | 1 | 5
Cc1ccc(-c2nc(CSc3nc4ccccc4c(=O)n3C)cs2)cc1 | 76* | -3 | 2 | 1 | 15
Cc1cc(-c2nnc3n2N=C(c2ccc(-c4ccccc4)cc2)CS3)n[nH]1 | 66* | 6 | 7 | 0.9 | 17
O=C(Nc1nnc(C(F)(F)F)s1)c1ccc(Br)s1 | 10 | -4 | 6 | 0.9 | 63*
N=c1n(Cc2ccc(Cl)cc2)c2ccccc2n1CC(O)COc1ccccc1 (stereo not drawn) | 100* | -7 | 6 | 0.9 | 55
COc1ccccc1N(CN1C(=O)c2ccccc2C1=O)C(=O)c1cccnc1 | 1 | 5 | -4 | 1 | -3
Cc1cnc(C(=O)Nc2nnc(SCc3c(Cl)cccc3Cl)s2)cn1 | 56* | -7 | 10 | 0.9 | 64
O=C(CN1CCN(Cc2ccccc2)CC1)Nc1ccc2c(c1)CCC2 | 74* | 1 | 13 | 0.9 | 16
CCCCNC(=O)C(Cc1ccccc1)NS(=O)(=O)c1ccc2c(c1)c(=O)n(C)c(=O)n2C (stereo not drawn) | -1 | 7 | -6 | 1.1 | 8
CCc1cccc(CC)c1NC(=S)N1CCn2cccc2C1c1cccnc1 (stereo not drawn) | 83* | 10 | 11 | 0.9 | 9
CCOc1ccc(C2C([N+](=O)[O-])=C(C)N(C)C(=O)N2C)cc1OC (stereo not drawn) | 56* | 14 | 3 | 1 | -16
SMILES | Lmaj promast | G6PDH CS | Diaph inh CS | Diaphorase act | WT yeast gro inh
CCCC[n+]1c(C)sc2ccc(C)cc21 | -4 | 13 | 66* | 0.3 | 5
CNCc1ccccc1Sc1ccc(OC)cc1 | 9 | 3 | 6 | 0.9 | -4
Cc1cc(C)c2c(N)c(C(=O)C(C)(C)C)sc2n1 | 97* | 4 | -9 | 1.1 | 6
COc1cnc(-c2ccccn2)nc1Sc1ccccc1Cl | 101* | 16 | -6 | 1.1 | 28
C=CCn1c(CCC(O)CCCCC)n[nH]c1=S (stereo not drawn) | 35 | -2 | 9 | 0.9 | -5
COc1ccc(CN(CC2CCC(C(=O)O)CC2)C(=S)Nc2ccc(C)c(Cl)c2)cc1 (stereo not drawn) | 2 | 3 | 9 | 0.9 | 24
COc1ccc2nc(NC(=O)CSc3nnnn3C)sc2c1 | -2 | 11 | -4 | 1 | 11
COc1ccc(CCNC(=O)Nc2ccc([N+](=O)[O-])cc2)cc1OC | 11 | 10 | 0 | 1 | -6
Cc1cccc(Nc2nnc(SCC(=O)Nc3cccnc3Cl)s2)c1 | 62* | 0 | 7 | 0.9 | 14
Cc1ccc(CSc2nc3ccccc3c(=O)n2Cc2ccco2)cc1 | 62* | -7 | 18 | 0.8 | 50
CCCCn1c(NC(=O)c2ccccc2)c(C#N)c2nc3ccccc3nc21 | 97* | 47 | 28 | 0.7 | 11
CCCCN1C2=C(C(=O)CC(C)(C)C2)C(c2ccccc2)C2=C1c1ccccc1C2=O (stereo not drawn) | 84* | 8 | 29 | 0.7 | -2
CCOC(=O)c1c(-c2ccccc2)oc2ccc(O)c(CN(C)C)c12 | 100* | 10 | 0 | 1 | 25
Cn1c(N/N=C/c2ccccc2)nc2sc3c(c2c1=O)CCC3 | 0 | -6 | 36 | 0.6 | 62*
O=C(CCc1nnc(COc2ccccc2)o1)NCc1ccc(Cl)s1 | 0 | 10 | 14 | 0.9 | 2
Cc1cc(C)cc(NC(=O)c2ccc(Cn3nc(C)c(Cl)c3C)o2)c1 | 16 | 1 | 23 | 0.8 | 74*
COc1cccc(CNC(=O)C(c2ccc(Cl)cc2)C(C)C)c1 (stereo not drawn) | 57* | -6 | 17 | 0.8 | 12
COC(=O)N/N=C/c1ccc(-c2cccc(Cl)c2)o1 | 61* | 13 | 0 | 1 | 12
Cc1ccc([C@H]2C(C#N)=C(N)Oc3cc(C)oc(=O)c32)o1 | 100* | -3 | -8 | 1.1 | 9
c1ccc(-c2nnc(SCC3CCCCO3)nc2-c2ccccc2)cc1 (stereo not drawn) | 0 | 0 | 20 | 0.8 | 42
CC(NC(=S)Nc1ccc(S(=O)(=O)N2CCOCC2)cc1)C1CC2CCC1C2 (stereo not drawn) | 63* | 1 | 19 | 0.8 | 26
COC(=O)c1ccc(CN2CCC(CO)(Cc3cccc(OC)c3)CC2)cc1 | 83* | 1 | x | x | 14
COc1ccccc1NC(=O)CN1CC(=O)Nc2ccccc21 | -7 | 3 | 12 | 0.9 | -14
COc1cc(C(=O)c2ccccc2)c(OC)cc1C(=O)Nc1ccc(O)cc1 | 1 | 16 | x | x | -3
CC(=O)NCCN1C(=O)S/C(=C\c2cccs2)C1=O | -3 | -8 | 11 | 0.9 | 2
